Data: ChEMBL document CHEMBL4011632, “Design, Synthesis, and Evaluation of Thiazolidine-2,4-dione Derivatives as a Novel Class of Glutaminase Inhibitors” (J Med Chem, 2017)

Legend:
[1] = Inhibition of recombinant human His-tagged KGA R387A mutant expressed in Escherichia coli BL21(DE3)pLysS using glutamine substrate preincubated for 10 mins followed by substrate addition measured after 60 mins
Homo sapiens [2] = organism: Homo sapiens; assay: Selectivity index, ratio of IC50 for recombinant human His-tagged GAB (P56-V602 residues) expressed in Escherichia coli C41(DE3)pLysS to IC50 for recombinant human His-tagged KGA (L123 to L669 residues) expressed in Escherichia coli BL21(DE3)pLysS
ASPC1 [3] = assay: Anticlonogenic activity against human Aspc-1 cells at 2 uM after 21 days by crystal violet staining based assay relative to control; assay type: functional; conditions: ASPC1, 504 h
Procedure, shortened: (§1)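 Anchorage-dependent colony formation: AsPC-1 cells seeded at 1000 cells/well in six-well plates and treated with compound. Colony formation is expressed as percent of vehicle treatment. Mean ± SD from at least three independent experiments, each in duplicate.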

Homo sapiens [4] = organism: Homo sapiens; assay: Selectivity ratio of IC50 for recombinant human His-tagged KGA S384A mutant expressed in Escherichia coli BL21(DE3)pLysS to IC50 for human His-tagged KGA (L123 to L669 residues) expressed in Escherichia coli BL21(DE3)pLysS
MDA-MB-231 = assay: Growth inhibition of human MDA-MB-231 cells after 72 hrs by MTS assay; assay type: functional, cell-based; conditions: MDA-MB-231, 72 h
Procedure, shortened: (§2)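 Growth inhibition by MTS viability read-out. Cells seeded in 96-well plates at 4000/well (AsPC-1) or 8500/well (MDA-MB-231). Mean ± SD from at least three independent experiments, each in duplicate.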

Homo sapiens [5] = organism: Homo sapiens; assay: Selectivity ratio of IC50 for recombinant human His-tagged KGA R387L mutant expressed in Escherichia coli BL21(DE3)pLysS to IC50 for human His-tagged KGA (L123 to L669 residues) expressed in Escherichia coli BL21(DE3)pLysS
ASPC1 [6] = assay: Anticlonogenic activity against human Aspc-1 cells at 10 uM after 21 days by crystal violet staining based assay relative to control; assay type: functional; conditions: ASPC1, 504 h; procedure, shortened: as §1
ASPC1 [7] = assay: Growth inhibition of human Aspc-1 cells after 72 hrs by MTS assay; assay type: functional, cell-based; conditions: ASPC1, 72 h; procedure, shortened: as §2
[8] = target: T1, Glutaminase liver isoform, mitochondrial (Homo sapiens, UniProt Q9UI32); assay: Inhibition of recombinant human His-tagged GAB (P56 to V602 residues) expressed in Escherichia coli C41(DE3)pLysS using glutamine as substrate preincubated for 10 mins followed by substrate addition measured after 60 mins by glutamate dehydrogenase coupled enzyme assay
T1 sequence (Q9UI32 whole entry): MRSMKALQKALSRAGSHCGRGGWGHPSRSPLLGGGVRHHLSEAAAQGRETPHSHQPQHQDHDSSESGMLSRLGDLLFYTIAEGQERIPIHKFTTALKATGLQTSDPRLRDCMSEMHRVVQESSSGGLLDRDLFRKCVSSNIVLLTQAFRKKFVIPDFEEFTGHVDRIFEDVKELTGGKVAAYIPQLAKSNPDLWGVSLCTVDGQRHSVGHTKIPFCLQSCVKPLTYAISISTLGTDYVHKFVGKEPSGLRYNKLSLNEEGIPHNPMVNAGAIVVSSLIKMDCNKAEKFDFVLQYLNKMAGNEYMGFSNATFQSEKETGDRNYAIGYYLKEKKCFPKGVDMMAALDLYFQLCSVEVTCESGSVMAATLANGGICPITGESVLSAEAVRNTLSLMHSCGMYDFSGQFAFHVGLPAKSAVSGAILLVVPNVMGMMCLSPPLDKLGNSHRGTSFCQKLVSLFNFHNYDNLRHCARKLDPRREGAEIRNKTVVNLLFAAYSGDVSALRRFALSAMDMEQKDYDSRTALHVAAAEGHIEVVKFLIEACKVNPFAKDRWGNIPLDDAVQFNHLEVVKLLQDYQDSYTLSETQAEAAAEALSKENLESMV

ASPC1 [9] = assay: Synergistic cytotoxicity against human Aspc-1 cells assessed as reduction in cell viability at ED50 in presence of doxorubicin by MTS assay; assay type: functional
Procedure, shortened: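 AsPC-1 cells treated with compound combinations and viability read by MTS. Combination index at ED50, ED75 and ED90 calculated by the Chou−Talalay method. CI = 1 additive, <1 synergism, >1 antagonism. Representative of three independent experiments.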

[10] = target: T2, Glutaminase kidney isoform, mitochondrial (Homo sapiens, UniProt O94925); assay: Inhibition of recombinant human His-tagged KGA (L123 to L669 residues) expressed in Escherichia coli BL21(DE3)pLysS using glutamine substrate preincubated for 10 mins followed by substrate addition measured after 60 mins by glutamate dehydrogenase coupled enzyme assay
T2 sequence (O94925 whole entry): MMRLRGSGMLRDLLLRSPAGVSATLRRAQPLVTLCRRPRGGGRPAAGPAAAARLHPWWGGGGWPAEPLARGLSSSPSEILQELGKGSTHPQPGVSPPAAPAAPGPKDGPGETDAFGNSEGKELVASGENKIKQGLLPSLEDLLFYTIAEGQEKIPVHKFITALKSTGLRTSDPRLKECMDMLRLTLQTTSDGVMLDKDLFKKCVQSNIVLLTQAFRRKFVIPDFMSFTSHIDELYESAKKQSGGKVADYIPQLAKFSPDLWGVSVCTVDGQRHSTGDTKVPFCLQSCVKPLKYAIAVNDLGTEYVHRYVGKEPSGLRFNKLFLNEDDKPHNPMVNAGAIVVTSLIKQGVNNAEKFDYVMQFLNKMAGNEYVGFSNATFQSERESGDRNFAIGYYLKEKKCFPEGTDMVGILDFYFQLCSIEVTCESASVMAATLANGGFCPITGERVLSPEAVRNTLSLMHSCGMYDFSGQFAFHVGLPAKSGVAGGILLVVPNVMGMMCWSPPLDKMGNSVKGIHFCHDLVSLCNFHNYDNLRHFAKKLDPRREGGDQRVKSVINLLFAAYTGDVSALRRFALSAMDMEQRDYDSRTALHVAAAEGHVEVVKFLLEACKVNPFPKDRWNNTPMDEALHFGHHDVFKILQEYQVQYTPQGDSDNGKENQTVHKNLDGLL

[11] = target: T2, Glutaminase kidney isoform, mitochondrial; assay: Inhibition of recombinant human MCF7 cells derived His-tagged GAC (L123 to S598 residues) expressed in Escherichia coli C41(DE3)pLysS using glutamine as substrate preincubated for 10 mins followed by substrate addition measured after 60 mins by glutamate dehydrogenase coupled enzyme assay
Procedure, shortened: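 Human GAC cloned from MCF7 cDNA into pET28a(+) as a His-tagged construct. Expressed in E. coli C41(DE3)pLysS in Terrific Broth with kanamycin, induced with 1 mM IPTG for 6 h at 25 °C. Purified on Ni2+ resin with 500 mM imidazole elution and exchanged into 50 mM NaH2PO4, 50 mM Tris-HCl pH 8.0, 2 mM DTT, 50% glycerol. Activity measured by two-step glutaminase assay.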

In the case of `Cc1cc(/C=C2\SC(=O)NC2=O)c(C)n1-c1ccc(-c2ccc(/C=C3\SC(=O)NC3=O)cc2)cc1`, the IC50 [1] is reported as over 50000 nM, the Ratio IC50 (Homo sapiens [2]) is reported as 12 and the inhibition at 2 µM (ASPC1 [3]) is reported as 13%. It also gave a Ratio IC50 (Homo sapiens [4]) of 3.5, an IC50 (MDA-MB-231) of 42000 nM and a Ratio IC50 (Homo sapiens [5]) of 12.5. It also gave an inhibition at 10 µM (ASPC1 [6]) of 59%, an IC50 (ASPC1 [7]) of 34500 nM and an IC50 [8] of 1190 nM. The CI (ASPC1 [9]) was 0.45 - 0.68, the IC50 [10] was 102 nM and the IC50 [11] was 381 nM.
With `Cc1cc(/C=C2\SC(=O)NC2=O)c(C)n1-c1ccc(-c2ccc(/C=C3\SC(=O)NC3=O)c(Cl)c2)cc1` the IC50 [1] was 10900 nM, the Ratio IC50 (Homo sapiens [2]) was 74 and the inhibition at 2 µM (ASPC1 [3]) was 18%. For the same molecule, the Ratio IC50 (Homo sapiens [4]) was 1.5, the IC50 (MDA-MB-231) was over 50000 nM and the Ratio IC50 (Homo sapiens [5]) was 13.5. For the same molecule, the inhibition at 10 µM (ASPC1 [6]) was 51%, the IC50 (ASPC1 [7]) was over 50000 nM and the IC50 [8] was 4190 nM. It also gave an IC50 [10] of 57 nM and an IC50 [11] of 255 nM.
`O=C1NC(=O)/C(=C/c2ccc(-c3ccc(-n4c(-c5cccs5)cc(/C=C5\SC(=O)NC5=O)c4-c4cccs4)cc3)cc2)S1` gave a Ratio IC50 (Homo sapiens [2]) of 2, an inhibition at 2 µM (ASPC1 [3]) of 64% and an IC50 (MDA-MB-231) of 28700 nM. For the same molecule, the inhibition at 10 µM (ASPC1 [6]) was 87%, the IC50 (ASPC1 [7]) was 14800 nM and the IC50 [8] was 102 nM. The CI (ASPC1 [9]) was 0.45 - 0.68, the IC50 [10] was 50 nM and the IC50 [11] was 49 nM.
